Results on three compounds are retold here after ChEMBL document CHEMBL1136224, “De novo synthesis of two new cytotoxic tiazofurin analogues with modified sugar moieties” (Bioorg Med Chem Lett, 2003).

A word on the IC50: it is the concentration at which inhibition is half-maximal. Low values mean higher potency, high ones lower potency.

SMILES strings stand for the structures. Some results are limits rather than exact numbers.

Format in all cases: functional, cell-based
Holding throughout (conditions): Homo sapiens

Assay [1] has as its system HL-60. Kind of assay: Concentration required to inhibit HL-60 cell growth. In outline: (§1)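 MTT assay after 24 h incubation with compound, top tested concentration 1000 µM. IC50 = concentration giving 50% inhibition of cell growth relative to untreated control. Human lines: myelogenous leukaemia K562, promyelocytic leukaemia HL60, colon adenocarcinoma HT29, breast adenocarcinoma MCF7, normal foetal lung MRC-5.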

The subject of assay [2] is MRC5. Kind of assay: Concentration required to inhibit MRC-5 cell growth. In outline:
as §1

Assay [3] deals with HT-29. Kind of assay: Concentration required to inhibit HT-29 cell growth. In outline:
as §1

Assay [4] relates to K562. In words: Concentration required to inhibit K562 cell growth. In outline: as §1
Assay [5] deals with MCF7. In words: Concentration required to inhibit MCF-7 cell growth. In outline:
as §1

For `NC(=O)c1csc([C@@H]2O[C@H](CO)[C@@H](F)[C@H]2O)n1`, the IC50 was 10.5 µM in assay [1]; > 1000 µM in assay [2]; 0.91 µM in assay [3]; 96.6 µM in assay [4]; > 1000 µM in assay [5].
As to `CC(=O)N[C@H]1[C@@H](O)[C@H](c2nc(C(N)=O)cs2)O[C@@H]1CO`, the IC50 was 1000 µM in assay [1]; 89.7 µM in assay [2]; 1 µM in assay [3]; 0.095 µM in assay [4]; > 1000 µM in assay [5].
The like results for `NC(=O)c1csc([C@@H]2O[C@H](CO)[C@@H](O)[C@H]2O)n1` [TIAZOFURIN] were, in that order, 9.32 µM, 0.85 µM, 1.01 µM, 4.16 µM and 8.49 µM.
